Measured values published in PMC2788666 (Journal of medicinal chemistry, 2009).
Entries after “also recorded” stand apart in the source; their conditions may differ. Like-named read-outs stand apart in the source and are kept apart here.

Experiments:
[1] = target: T1, κ opioid receptor (Homo sapiens, UniProt P41145); assay: Opioid binding to κ receptor, [3H]U69,593, CHO membranes; conditions: for times less active than unsubstituted C10 bivalent ligand 10 at the κ receptor: binding affinity versus 10; for Selectivity μ/δ/κ: ratio of Ki values, κ = 1
Outline: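 Membranes from CHO cells stably expressing human κ opioid receptor were incubated 60 min at 25 °C in 50 mM Tris-HCl pH 7.5 with 1 nM (final) [3H]U69,593. […] Samples were filtered on glass-fibre filters presoaked ≥30 min in 0.1% polyethylenimine, washed three times with cold Tris buffer, and counted by scintillation. IC50 came from a log-probit least-squares fit, Ki from IC50/(1+S), and ratios from Ki values.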

[2] = target: T2, μ opioid receptor (Homo sapiens, UniProt P35372); assay: [35S]GTPγS binding mediated by the μ opioid receptor, agonist effects; format: biochemical; conditions: for Functional Activity at μ opioid receptor: [35S]GTPγS binding; for Emax (% stimulation) ± S.E.M., Mu Agonist Effects: CHO cells expressing μ opioid receptor
[3] = target: T1, κ opioid receptor; assay: [35S]GTPγS binding mediated by the kappa opioid receptor, antagonist effects; format: biochemical; conditions: for IC50 (nM) ± S.E.M., Kappa Antagonist Effects: binding stimulated with 100 nM U50,488; for Imax (% inhibition) ± S.E.M., Kappa Antagonist Effects: binding stimulated with 100 nM U50,488, set at 100% control
Outline: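 Antagonist mode in CHO cells expressing κ opioid receptor: [35S]GTPγS binding was stimulated with 100 nM U50,488, taken as 100% control binding. Inhibition of this stimulated binding by test compound was measured, and IC50 and maximal inhibition (% inhibition) are reported with S.E.M.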

[4] = target: T1, κ opioid receptor; assay: [35S]GTPγS binding mediated by the kappa opioid receptor, agonist effects; format: biochemical; conditions: for Functional activity at κ opioid receptor: [35S]GTPγS binding
Outline: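 CHO cells expressing κ opioid receptor were incubated with test compound at 12 concentrations, and agonist-stimulated [35S]GTPγS binding was measured. EC50 and maximal stimulation (% stimulation) are reported with S.E.M.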

[5] = target: T2, μ opioid receptor; assay: [35S]GTPγS binding mediated by the μ opioid receptor, antagonist effects; format: biochemical; conditions: binding stimulated with 200 nM DAMGO; for Imax (% inhibition) ± S.E.M., Mu Antagonist Effects: set at 100% control
[6] = target: T1, κ opioid receptor; conditions: ratio of Ki values, κ = 1; ref [2]; cited from earlier work
[7] = pH 7.4; ref [8]; cited from earlier work

T2 sequence (P35372 whole entry): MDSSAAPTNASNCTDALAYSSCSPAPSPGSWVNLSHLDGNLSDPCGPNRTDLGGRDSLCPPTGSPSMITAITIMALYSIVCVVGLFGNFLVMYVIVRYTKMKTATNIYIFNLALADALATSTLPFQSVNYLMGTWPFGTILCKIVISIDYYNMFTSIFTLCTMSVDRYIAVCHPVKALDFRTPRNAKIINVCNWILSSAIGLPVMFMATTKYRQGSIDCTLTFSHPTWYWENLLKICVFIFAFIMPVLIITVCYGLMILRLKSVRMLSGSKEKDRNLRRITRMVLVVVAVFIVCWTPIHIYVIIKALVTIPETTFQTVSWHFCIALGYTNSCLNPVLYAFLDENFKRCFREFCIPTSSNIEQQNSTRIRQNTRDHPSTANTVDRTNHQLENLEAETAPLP
T1 sequence (P41145 whole entry): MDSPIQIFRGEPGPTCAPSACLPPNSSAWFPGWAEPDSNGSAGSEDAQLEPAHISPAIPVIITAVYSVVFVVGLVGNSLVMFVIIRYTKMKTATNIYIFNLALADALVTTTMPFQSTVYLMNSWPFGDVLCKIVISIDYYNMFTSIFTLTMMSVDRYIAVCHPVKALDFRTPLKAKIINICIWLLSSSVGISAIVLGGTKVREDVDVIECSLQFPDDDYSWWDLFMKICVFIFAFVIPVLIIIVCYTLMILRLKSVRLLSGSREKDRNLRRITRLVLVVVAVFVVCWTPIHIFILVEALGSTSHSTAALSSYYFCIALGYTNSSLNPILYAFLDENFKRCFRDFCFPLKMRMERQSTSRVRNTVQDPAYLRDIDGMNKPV

| SMILES | times less active than unsubstituted C10 bivalent ligand 10 at the κ receptor [1] | Functional Activity at μ opioid receptor [2] | IC50 (nM) ± S.E.M., Kappa Antagonist Effects [3] | Imax (% inhibition) ± S.E.M., Kappa Antagonist Effects [3] | Functional activity at κ opioid receptor [4] | Selectivity μ/δ/κ [1] | Imax (% inhibition) ± S.E.M., Mu Antagonist Effects [5] | Emax (% stimulation) ± S.E.M., Mu Agonist Effects [2] [% stimulation] | Emax (% stimulation) ± S.E.M., Kappa Agonist Effects ([4]; CHO cells expressing κ opioid receptor) [% stimulation] | IC50 (nM) ± S.E.M., Mu Antagonist Effects [5] | Selectivity μ/δ/κ [6] | times more stable than mono phenyl succinate [7] [times] |
| --- | --- | --- | --- | --- | --- | --- | --- | --- | --- | --- | --- | --- |
| CC(CCCCCCC(C)C(=O)Oc1ccc2c(c1)[C@@]13CCCC[C@H]1[C@@H](C2)N(CC1CCC1)CC3)C(=O)Oc1ccc2c(c1)[C@@]13CCCC[C@H]1[C@@H](C2)N(CC1CCC1)CC3 (stereo partly drawn) [4a, Bis((−)-N-cyclobutylmethylmorphinan-3-yl) 2,9-dimethyldecanedioate] | approximately 10 times | Partial Agonist | No inhibition | No inhibition | partial agonists; also recorded: κ agonists; also recorded: Agonist |  |  |  |  |  |  |  |
| CC(C)(CCCCCCC(C)(C)C(=O)Oc1ccc2c(c1)[C@@]13CCCC[C@H]1[C@@H](C2)N(CC1CCC1)CC3)C(=O)Oc1ccc2c(c1)[C@@]13CCCC[C@H]1[C@@H](C2)N(CC1CCC1)CC3 [4b, Bis((−)-N-cyclobutylmethylmorphinan-3-yl) 2,2,9,9-tetramethyldecanedioate] | approximately 10 times | Partial Agonist | No inhibition | No inhibition | partial agonists; also recorded: κ agonists; also recorded: Agonist | 1/32/1 |  |  |  |  |  |  |
| CC(CCCCCCC(C)C(=O)Oc1ccc2c(c1)[C@@]13CCCC[C@H]1[C@@H](C2)N(CC1CCC1)CC3)C(=O)O (stereo partly drawn) [7a, 2,9-Dimethyldecanedioic acid 10-((−)-N-cyclobutylmethylmorphinan-3-yl) ester] |  | Partial Agonist | No inhibition | No inhibition | κ agonists; also recorded: Agonist | 1/48/1 |  |  |  |  |  |  |
| CC(C)(CCCCCCC(C)(C)C(=O)Oc1ccc2c(c1)[C@@]13CCCC[C@H]1[C@@H](C2)N(CC1CCC1)CC3)C(=O)O [7b, 2,2,9,9-Tetramethyldecanedioic acid 10-((−)-N-cyclobutylmethylmorphinan-3-yl) ester] |  |  |  |  |  | 3/22/1 |  |  |  |  |  |  |
| Oc1ccc2c(c1)[C@@]13CCCC[C@H]1[C@@H](C2)N(CC1CCC1)CC3 [Butorphan, butorphan] |  | Partial Agonist |  |  | Agonist |  | 50 ± 2.6 % inhibition | 50 ± 2.5 | 80 ± 6.8 |  |  |  |
| O=C(O)CCCCCCCCC(=O)Oc1ccc2c(c1)[C@@]13CCCC[C@H]1[C@@H](C2)N(CC1CCC1)CC3 [compound 9, reference compound] |  | full μ agonist | No inhibition | No inhibition | κ agonists; also recorded: full agonist |  | No inhibition |  |  | No inhibition |  |  |
| O=C(CCCCCCCCC(=O)Oc1ccc2c(c1)[C@@]13CCCC[C@H]1[C@@H](C2)N(CC1CCC1)CC3)Oc1ccc2c(c1)[C@@]13CCCC[C@H]1[C@@H](C2)N(CC1CCC1)CC3 [compound 10, reference compound] |  | Partial Agonist | No inhibition | No inhibition | Agonist |  |  | 51 ± 6.5 |  |  | 2/90/1 |  |
| C=CCN1CC[C@]23c4c5ccc(OC(=O)CCCCCCCCC(=O)Oc6ccc7c(c6)[C@@]68CCCC[C@H]6C(C7)N(CC6CCC6)CC8)c4O[C@H]2CCC[C@H]3[C@H]1C5 [compound 11, reference compound] |  | Partial Agonist | No inhibition | No inhibition | κ agonists; also recorded: Agonist |  |  |  |  |  |  |  |
| CC(CC(=O)Oc1ccccc1)C(=O)O (stereo not drawn) [mono phenyl ester of 2-methylsuccinic acid] |  |  |  |  |  |  |  |  |  |  |  | 43 |
